This note sets out measurements from publication PMC2849840 (Molecular pharmaceutics, 2010).

The subject of data set [1] is ATP production in MDCK-MDR1 cells. Nature of the data set: ATP assay. To be noted: 20 mM HEPES in culture medium. It counts as cell-based. The method in brief:
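MDCK-MDR1 cells grown in DMEM with 10% heat-inactivated calf serum at 37 °C, 5% CO2, in 96-well plates for 6–7 days to full confluence, in medium without HEPES (Set 1) or with 20 mM HEPES (Set 2). Cells lysed for […]; ATP in lysate read by luminescence kit, with protein measured by Bradford. At least triplicate; mean ± SD.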

Data set [2] concerns MDCK-MDR1 cells. The data set is described as follows: Uptake of radiolabelled substrates into MDCK-MDR1 cells in DPBS with HEPES.
Data set [3] can be described thus: Bidirectional transepithelial transport of [3H]lopinavir across MDCK-MDR1 cells. It is filed as in vitro ADME. As to conditions: dog, MDCK-MDR1, 37 °C; for Papp A→B at 0.5 μCi/mL: MDCK-MDR1, pH 7.4, PappA-B; for Papp B→A at 0.5 μCi/mL: MDCK-MDR1, pH 7.4, PappB-A.
Data set [4] deals with MDCK-MDR1 cells.
Data set [5] has as its system MDCK-MDR1 cells. It is filed as in vitro ADME.

Structures are written as SMILES.

Turning to `O=S(=O)(O)CCN1CCN(CCO)CC1` [HEPES, 4-(2-hydroxyethyl)-1-piperazineethanesulfonic acid], the “elevation of ATP production, Set 2 compared to Set 1” value in data set [1] came out at 70%.
For `N[C@@H](CCC(=O)O)C(=O)O` [glutamic acid], the “elevation of uptake over the control” value is reported as “about 30%” in the data set with MDCK-MDR1 cells [2] (15 mM HEPES) and around 45% with MDCK-MDR1 cells [2] (25 mM HEPES).
Usually Papp A→B stands for the apparent permeability from the apical to the basolateral side of a cell layer. The Papp B→A is how fast a substance crosses the layer from the basolateral side. In data set [3] (25 mM HEPES in DPBS), `Cc1cccc(C)c1OCC(=O)N[C@@H](Cc1ccccc1)[C@@H](O)C[C@H](Cc1ccccc1)NC(=O)[C@H](C(C)C)N1CCCNC1=O` [lopinavir] returned a Papp A→B at 0.5 μCi/mL of 22.8 ± 1.03 ×10⁻⁶ cm/s and a Papp B→A at 0.5 μCi/mL of 165 ± 11.1 ×10⁻⁶ cm/s. Further, in data set [3] (Control (0 mM HEPES) in DPBS), the Papp A→B at 0.5 μCi/mL was found to be 30.2 ± 2.56 ×10⁻⁶ cm/s and the Papp B→A at 0.5 μCi/mL came out at 148 ± 7.92 ×10⁻⁶ cm/s. Also, the “accumulation into cells versus control (0 mM HEPES)” value in the data set with MDCK-MDR1 cells [4] is reported as “significant reduction”. The “accumulation by Set 2 cells compared with Set 1 cells” value in the data set with MDCK-MDR1 cells [5] (Set 2 grown with 20 mM HEPES, Set 1 without, 0, 15, 25 mM HEPES in DPBS) is given as “significantly less”. In addition, the “accumulation by Set 2 cells compared to Set 1 cells” value in the data set with MDCK-MDR1 cells [5] (in the presence of 1 μM or 2 μM unlabelled lopinavir, DPBS with 25 mM HEPES) is on record as “higher accumulation”. The “elevation of accumulation, Set 2 versus Set 1 cells” value in the data set with MDCK-MDR1 cells [5] (in the presence of 5 μM unlabelled lopinavir, DPBS with 25 mM HEPES) is recorded as “not statistically different”.
Take `N[C@@H](Cc1ccccc1)C(=O)O` [phenylalanine]: the “change of uptake in the presence of HEPES” value with MDCK-MDR1 cells [2] (15 and 25 mM HEPES) is “no significant change”.
As to `CC(C)c1nc(CN(C)C(=O)N[C@H](C(=O)N[C@@H](Cc2ccccc2)C[C@H](O)[C@H](Cc2ccccc2)NC(=O)OCc2cncs2)C(C)C)cs1` [ritonavir], in the data set on MDCK-MDR1 cells [4], the “accumulation into cells versus control (0 mM HEPES)” value is reported as “significant reduction”.
